The source made the active and inactive calls. No cut-off for these calls is given here.
How the values were obtained:
MDA-MB-435 [1] = assay: Effect on calcium influx in human MDA-MB-435 cells harboring siRNA and siOrai1 at 1 uM measured after 1 hr by Fura2-AM dye based fluorescence assay; assay type: functional, cell-based
Summary of the method: (§1)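 Constitutive Ca²⁺ entry in MDA-MB-435s shRD or shSK3 cells, measured 48 h after transfection with 30 nM siOrai1 or siCTL. Cells were treated 1 h with compound and loaded with Fura2-AM for 45 min at 37 °C. They were then resuspended in Ca²⁺-free solution for 20 s before 2 mM CaCl₂ was added. Emission read at 510 nm with 340/380 nm excitation. Steady-state signal normalized to control. Three experiments in triplicate.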

MDA-MB-435 [2] = assay: Toxicity in human MDA-MB-435 cells assessed as mortality at 10 uM measured after 24 hrs by MTT assay relative to control; assay type: cell-based; details: mda-mb-435, 24 h
Summary of the method: (§2)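 MTT viability assay: about 4 × 10⁴ MDA-MB-435s cells seeded in triplicate with the molecules (tested series 100 nM, 300 nM, 1 µM, 3 µM, 10 µM) and kept 24 h at 37 °C. Medium was then removed and cells incubated 45 min at 37 °C with tetrazolium salt, which viable cells reduce to formazan. Results given as % mortality.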

[3] = molecular target: Small conductance calcium-activated potassium channel protein 3 (Homo sapiens) (UniProt Q9UGI6); assay: Inhibition of SK3 (unknown origin) expressed in HEK293 cells assessed as reduction in channel current at 10 uM with 0 mV holding potential by patch clamp electrophysiological method; assay type: cell-based
Sequence of Small conductance calcium-activated potassium channel protein 3 (Homo sapiens) (Q9UGI6 whole entry): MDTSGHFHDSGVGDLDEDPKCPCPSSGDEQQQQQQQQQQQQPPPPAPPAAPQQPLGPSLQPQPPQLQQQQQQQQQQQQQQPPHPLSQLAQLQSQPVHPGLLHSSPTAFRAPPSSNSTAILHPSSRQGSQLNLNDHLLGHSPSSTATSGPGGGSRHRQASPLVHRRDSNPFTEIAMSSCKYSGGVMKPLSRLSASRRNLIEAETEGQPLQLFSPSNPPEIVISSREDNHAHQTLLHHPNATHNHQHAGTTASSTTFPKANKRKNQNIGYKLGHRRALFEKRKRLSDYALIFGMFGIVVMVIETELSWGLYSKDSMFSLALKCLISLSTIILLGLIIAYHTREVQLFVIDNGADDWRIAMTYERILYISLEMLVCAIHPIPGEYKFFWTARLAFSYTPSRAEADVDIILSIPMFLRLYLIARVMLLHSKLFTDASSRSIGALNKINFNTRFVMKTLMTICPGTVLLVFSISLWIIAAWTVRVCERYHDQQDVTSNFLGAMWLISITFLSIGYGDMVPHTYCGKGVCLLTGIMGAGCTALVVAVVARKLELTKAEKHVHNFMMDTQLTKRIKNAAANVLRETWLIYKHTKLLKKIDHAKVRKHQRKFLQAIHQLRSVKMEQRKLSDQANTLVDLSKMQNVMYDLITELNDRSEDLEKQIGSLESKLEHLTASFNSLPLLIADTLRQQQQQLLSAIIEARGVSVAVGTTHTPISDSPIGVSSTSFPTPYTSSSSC
Summary of the method: (§3)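 Patch clamp on HEK-293 cells stably expressing SK3 (lentiviral). Compound added acutely; DMSO/methanol was the vehicle, and runs with or without apamin. Ramp from −80 to +80 mV, holding at 0 mV, 500 ms ramps at 4 s intervals. Current analyzed at 0 mV to minimize chloride currents, followed as a time course. Pipette solution adjusted to pH 7.2 with KOH.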

[4] = molecular target: Small conductance calcium-activated potassium channel protein 3 (Homo sapiens) (UniProt Q9UGI6); assay: Inhibition of SK3 (unknown origin) expressed in HEK293 cells assessed as reduction in channel current at 10 uM with 0 mV holding potential measured within 100 secs by patch clamp electrophysiological method relative to control; assay type: cell-based; details: time 100.0 sec; summary of the method: as §3
[5] = Toxicity in human MCF7 cells assessed as reduction in cell number after 48 hrs by Hoechst 33342 staining based assay
Summary of the method: (§4)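 4000 cells per well. Cells exposed 24 h after seeding to 6 concentrations ([…]) for 48 h. They were then fixed in cold 90% ethanol/5% acetic acid for 20 min and nuclei stained with Hoechst 33342. Plates imaged on a high-content reader. IC₅₀ calculated; normal diploid skin fibroblasts served as control cells.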

[6] = Toxicity in human skin fibroblasts assessed as reduction in cell number after 48 hrs by Hoechst 33342 staining based assay; assay type: tissue-based, Fibroblast; summary of the method: as §4
[7] = Toxicity in human Caco-2 cells assessed as reduction in cell number after 48 hrs by Hoechst 33342 staining based assay; summary of the method: as §4
MDA-MB-435 [8] = assay: Inhibition of SK3/Orai1 in human MDA-MB-435 cells harboring SK3 shRNA assessed as reduction in Ca2+ influx at 1 uM measured after 1 hr by Fura2-AM dye based fluorescence assay; assay type: cell-based; summary of the method: as §1
MDA-MB-435 [9] = assay: Antimetastatic activity against human MDA-MB-435 cells harboring shRNA assessed as reduction in cell migration at 3 uM after 24 hrs by […] relative to control; assay type: functional; parameters: scale not given: the % may be the effect or the level left
[10] = Toxicity in human PC-3 cells assessed as reduction in cell number after 48 hrs by Hoechst 33342 staining based assay; summary of the method: as §4
MDA-MB-435 [11] = assay: Antimetastatic activity against human MDA-MB-435 cells harboring shRNA assessed as reduction in cell migration at 0.3 to 3 uM after 24 hrs by […]; assay type: functional, cell-based; details: dose 0.3-3 µM
MDA-MB-435 [12] = assay: Effect on calcium influx in human MDA-MB-435 cells harboring siRNA and siCTL at 1 uM measured after 1 hr by Fura2-AM dye based fluorescence assay; assay type: functional, cell-based; summary of the method: as §1
[13] = Toxicity in human NCI-H727 cells assessed as reduction in cell number after 48 hrs by Hoechst 33342 staining based assay; summary of the method: as §4
MDA-MB-435 [14] = assay: Toxicity in human MDA-MB-435 cells assessed as mortality at 1 uM measured after 24 hrs by MTT assay relative to control; assay type: cell-based; details: mda-mb-435, 24 h; summary of the method: as §2
[15] = Toxicity in human HCT-116 cells assessed as reduction in cell number after 48 hrs by Hoechst 33342 staining based assay; summary of the method: as §4
[16] = Toxicity in human MDA-MB-231 cells assessed as reduction in cell number after 48 hrs by Hoechst 33342 staining based assay; summary of the method: as §4
[17] = molecular target: Small conductance calcium-activated potassium channel protein 3 (Homo sapiens) (UniProt Q9UGI6); assay: Inhibition of SK3 in human MDA-MB-435 cells harboring SK3 shRNA assessed as reduction in Ca2+ influx at 1 uM measured after 1 hr by Fura2-AM dye based fluorescence assay; assay type: cell-based; summary of the method: as §1
MDA-MB-435 [18] = assay: Antimetastatic activity against human MDA-MB-435 cells assessed as reduction in cell migration at 1 uM after 24 hrs by […] relative to control; assay type: functional; parameters: scale not given: the % may be the effect or the level left
[19] = molecular target: Small conductance calcium-activated potassium channel protein 3 (Homo sapiens) (UniProt Q9UGI6); assay: Inhibition of SK3 (unknown origin) expressed in HEK293 cells assessed as reduction in channel current at 10 uM with 0 mV holding potential in presence of -apamin by patch clamp electrophysiological method; assay type: cell-based; summary of the method: as §3
MDA-MB-435 [20] = assay: Antimetastatic activity against human MDA-MB-435 cells harboring SK3 shRNA assessed as reduction in cell migration after 24 hrs by […]; assay type: functional, cell-based
[21] = Toxicity in human Huh-7 cells assessed as reduction in cell number after 48 hrs by Hoechst 33342 staining based assay; summary of the method: as §4
MDA-MB-435 [22] = assay: Toxicity in human MDA-MB-435 cells assessed as mortality at 3 uM measured after 24 hrs by MTT assay relative to control; assay type: cell-based; details: mda-mb-435, 24 h; summary of the method: as §2

SMILES	mortality (MDA-MB-435 [2]) [%]	IC50 at 48 h [5] [µM]	IC50 at 48 h [6] [µM]	IC50 at 48 h [7] [µM]	IC50 at 48 h [10] [µM]	IC50 at 48 h [13] [µM]	mortality (MDA-MB-435 [14]) [%]	IC50 at 48 h [15] [µM]	IC50 at 48 h [16] [µM]	IC50 at 48 h [21] [µM]	mortality (MDA-MB-435 [22]) [%]	other results
CCCCCCCC/C=C\CCCCCCC[C@H](C[C@@H]1C=CCCN1C)OC(C)=O	70	15	13	9	8	19	0	9	10	10	–	Activity (MDA-MB-435 [1]): inactive; inhibition [3]: 70%; inhibition [4]: 50%; inhibition (MDA-MB-435 [8]): Active; Activity (MDA-MB-435 [9]): <=40%; Activity (MDA-MB-435 [11]): inactive; Activity (MDA-MB-435 [12]): inactive; inhibition [17]: inactive; Activity (MDA-MB-435 [18]): 40%; inhibition [19]: Active; Activity (MDA-MB-435 [20]): Dose-dependent effect
CCCCCCCCCCCCCCCCCCC[C@@H](O)C[C@@H]1C=CCCN1C	–	> 25	> 25	> 25	> 25	> 25	20	> 25	> 25	> 25	30	–
CCCCCCCC/C=C\CCCCCCC[C@@H](O)C[C@@H]1C=CCCN1C	–	10	9	8	7	9	30	10	8	10	80	–
CCCCCCCC/C=C\CCCCCCCC(O)Cc1ccccn1 (centres undefined)	–	–	–	–	–	–	20	–	–	–	25	–
CCCCCCCCCCCCCCCCCCCC(Cc1ccccn1)OC (centres undefined)	–	–	–	–	–	–	20	–	–	–	20	–
COc1cccc2c1C(=O)c1c(O)c3c(c(O)c1C2=O)C[C@@](O)(C(=O)CO)C[C@@H]3O[C@H]1C[C@H](N)[C@H](O)[C@H](C)O1 [DOXORUBICIN]	–	–	0.03	0.17	0.12	0.66	–	0.12	–	–	–	–
CCCCCCCCCCCCCCCCCCC[C@H](C[C@@H]1C=CCCN1C)OC(C)=O	20	> 25	> 25	17	> 25	> 25	0	> 25	> 25	> 25	–	–
CCCCCCCCCCCCCCCCCC(Cc1cccc[n+]1C)OC.Cc1ccc(S(=O)(=O)[O-])cc1 (centres undefined)	80	–	–	–	–	–	30	–	–	–	–	–
CCCCCCCCCCCCCCCCC[C@H](C[C@@H]1C=CCCN1C)OC(C)=O	70	19	18	9	15	> 25	5	16	21	22	–	–
CCCCCCCCCCCCCCCCC[C@@H](O)C[C@@H]1CCCCN1C	35	–	–	–	–	–	0	–	–	–	–	–
